Where two headings read alike, the source gives them in different places.
Assays:
[1] = system: drug-resistant HIV-1 strains; test: Antiviral activity against drug-resistant HIV-1 strains in MT-4; assay type: cell-based; settings: MT-4
[2] = target: hERG (Homo sapiens, UniProt Q12809); test: Standard hERG test for cardiotoxicity
[3] = target: wild type HIV-1 RT (Human immunodeficiency virus type 1 group M subtype B, UniProt P04585); test: Biochemical RT inhibition assay
[4] = system: drug resistant clinical HIV isolates; test: Antiviral activity against drug-resistant HIV-1 in PBMCs; assay type: cell-based; settings: Human immunodeficiency virus 1, PBMC
[5] = target: HIV-1 integrase (Human immunodeficiency virus type 1 group M subtype B, UniProt P04585); test: HIV-1 integrase inhibition assay; assay type: biochemical
[6] = system: HIV-1IIIB; test: Antiviral activity with added serum proteins in CEM-SS cells; assay type: cell-based
[7] = system: IIIB strain of HIV-1 in CEM-SS cells; test: Combination drug interaction evaluation; assay type: cell-based
Summary of the method: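 CEM-SS cells infected with HIV-1 IIIB; inhibition of cytopathic effect measured for the test compound in two-drug combinations with known anti-HIV agents. Efficacy and toxicity analysed by Prichard–Shipman MacSynergy II. Expected additive inhibition computed from each agent's single-agent dose–response; inhibition above expected at each concentration calculated at 95%, 99% and 99.9% confidence. −99 to −51 μM2% scored antagonistic; <−100 highly antagonistic.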

[8] = system: cytochrome P450 enzymes; test: Inhibition of cytochrome P450 enzymes; assay type: in vitro ADME
[9] = system: MT-4 cells; test: Toxicity to MT-4 cells; assay type: cell-based; settings: all assays
[10] = system: HIVIIIB; test: Cell-to-cell virus transmission assay in CEM-SS cells; assay type: cell-based, HIV-1
[11] = system: HIV attachment to HeLa-CD4-LTR-β-gal cells; test: Attachment inhibition assay; assay type: cell-based, HIV-1; settings: Human immunodeficiency virus 1, read-out: Attachment inhibition EC50 ± SD
[12] = system: HL2/3 cells expressing HIV-1 gp120 and gp41 fusing with HeLa-CD4-LTR-β-gal cells; test: Fusion inhibition assay; assay type: cell-based; settings: Human immunodeficiency virus 1, HL2/3, read-out: Fusion inhibition EC50 ± SD
Summary of the method: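 HeLa-CD4-LTR-β-Gal cells incubated with test compound for 1 h at 37°C/5% CO2, then co-cultured 48 h with HL2/3 cells. Cells lysed and β-galactosidase expression measured by chemiluminescent Gal-Screen.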

[13] = in vitro; settings: human, CC50 (cytotoxic concentration), fresh human PBMCs
[14] = system: HIV-1IIIB; test: Drug-resistant virus selection by serial dose escalation; assay type: cell-based; settings: fourteen passages, CEM-SS cells
[15] = target: HIV-1 protease (Human immunodeficiency virus type 1 group M subtype B, UniProt P04585); test: HIV-1 protease inhibition assay; assay type: biochemical
[16] = system: clinical HIV-1 subtype B virus 92US723; test: Antiviral activity with added serum proteins in fresh human PBMCs; assay type: cell-based; settings: 50% human serum, AAGP or HSA vs medium only
[17] = Pharmacokinetics in rats; assay type: in vivo; settings: male, Sprague-Dawley, rat, plasma
Summary of the method: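 Male Sprague-Dawley rats, n = 3 per route. Prodrug given as IV bolus (50 mg/kg, 12.5 mg/mL in 5% DMSO/50% PEG300 in saline) or PO (1000 mg/kg, […] in 2% CMC suspension). Blood sampled over 24 h into sodium fluoride plus citric acid, kept on wet ice <10 min, then centrifuged at 4 °C. Plasma stored at −80 °C; prodrug and active metabolite quantified by UPLC-MS/MS (prodrug LLOQ 0.10 ng/mL).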

[18] = system: HIV strain 92US727; test: Cell-to-cell virus transmission assay in fresh human PBMCs; assay type: cell-based, HIV-1
Summary of the method: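 HIV-infected fresh human PBMCs treated 3 days with six concentrations of test compound. Passaged every 3 days for three passages at fixed compound concentration; 80% of culture volume replaced with fresh compound-containing medium and uninfected cells. Cell-free supernatants collected on sub-culture days for RT activity and extracellular p24 antigen. TCID50 per passage by endpoint dilution.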

hERG, sequence (Q12809 whole entry): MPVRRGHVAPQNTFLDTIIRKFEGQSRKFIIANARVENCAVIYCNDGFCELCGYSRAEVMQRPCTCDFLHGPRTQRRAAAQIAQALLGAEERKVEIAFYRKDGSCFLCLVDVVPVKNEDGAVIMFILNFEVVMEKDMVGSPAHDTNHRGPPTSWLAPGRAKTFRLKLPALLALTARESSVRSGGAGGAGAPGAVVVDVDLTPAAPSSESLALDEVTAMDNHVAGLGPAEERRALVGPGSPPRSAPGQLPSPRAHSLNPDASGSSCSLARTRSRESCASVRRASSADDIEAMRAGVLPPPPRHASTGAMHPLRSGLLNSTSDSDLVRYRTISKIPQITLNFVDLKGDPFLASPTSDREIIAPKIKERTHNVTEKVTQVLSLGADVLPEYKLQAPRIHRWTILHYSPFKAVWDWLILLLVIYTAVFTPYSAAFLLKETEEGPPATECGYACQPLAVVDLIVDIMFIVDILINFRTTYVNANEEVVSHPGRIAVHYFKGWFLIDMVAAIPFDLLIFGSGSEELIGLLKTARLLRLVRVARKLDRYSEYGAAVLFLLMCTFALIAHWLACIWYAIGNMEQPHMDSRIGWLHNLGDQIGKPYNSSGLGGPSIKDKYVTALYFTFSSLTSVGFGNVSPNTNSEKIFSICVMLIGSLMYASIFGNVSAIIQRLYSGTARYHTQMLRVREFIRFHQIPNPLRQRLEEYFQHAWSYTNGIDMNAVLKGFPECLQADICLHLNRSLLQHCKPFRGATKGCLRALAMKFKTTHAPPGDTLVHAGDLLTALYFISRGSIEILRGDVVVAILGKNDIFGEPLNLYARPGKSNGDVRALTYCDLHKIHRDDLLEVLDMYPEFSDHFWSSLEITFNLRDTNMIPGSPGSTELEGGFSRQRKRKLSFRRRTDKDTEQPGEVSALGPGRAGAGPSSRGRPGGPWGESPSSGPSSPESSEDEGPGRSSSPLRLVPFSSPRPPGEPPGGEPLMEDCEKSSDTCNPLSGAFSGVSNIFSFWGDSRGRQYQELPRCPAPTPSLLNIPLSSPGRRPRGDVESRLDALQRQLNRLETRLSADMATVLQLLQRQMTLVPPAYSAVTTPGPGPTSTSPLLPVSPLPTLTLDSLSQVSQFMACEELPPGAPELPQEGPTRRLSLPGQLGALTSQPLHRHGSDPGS

Q: Which EC50 ([1]; Human immunodeficiency virus 1, read-out: Mean EC50 ± SD, AZT- and NNRTI-resistant, RT 4xAZT/L100I) does the source give for CCCC(=O)OCSc1ccccc1C(=O)NCCC(N)=O [NS1040, ((2-((3-amino-3-oxopropyl)carbamoyl)phenyl)thio)methyl butyrate] here?
A: 3.54 ± 2.02 µM

Q: What about the EC50 ([1]; Human immunodeficiency virus 1, read-out: Mean EC50 ± SD, AZT- and NNRTI-resistant, RT 4xAZT/Y181C) of the same compound?
A: 5.24 ± 0.18 µM

Q: And the EC50 ([1]; Human immunodeficiency virus 1, read-out: Mean EC50 ± SD, AZT-resistant, RT 4xAZT (D67N/K70R/T215Y/K219Q))?
A: 4.24 ± 0.91 µM

Q: What about the EC50 ([1]; Human immunodeficiency virus 1, read-out: Mean EC50 ± SD, Atazanavir-resistant, PR I50L) of the same compound?
A: 1.27 ± 0.19 µM

Q: What about the EC50 ([1]; Human immunodeficiency virus 1, read-out: Mean EC50 ± SD, Didanosine-resistant, RT L74V) of the same compound?
A: 4.59 ± 0.61 µM

Q: And the EC50 ([1]; Human immunodeficiency virus 1, read-out: Mean EC50 ± SD, Enfuviritide-resistant, Env V38A/N126K)?
A: 5.48 ± 0.01 µM

Q: And the EC50 ([1]; Human immunodeficiency virus 1, read-out: Mean EC50 ± SD, Indinavir-, Ritonavir-resistant, PR I84V)?
A: 3.33 ± 0.44 µM

Q: What about the EC50 ([1]; Human immunodeficiency virus 1, read-out: Mean EC50 ± SD, Indinavir-, Ritonavir-resistant, PR V82A) of the same compound?
A: 6.73 ± 1.06 µM

Q: And the EC50 ([1]; Human immunodeficiency virus 1, read-out: Mean EC50 ± SD, Indinavir-, Ritonavir-resistant, PR V82F/I84V)?
A: 3.52 ± 1.7 µM

Q: And the EC50 ([1]; Human immunodeficiency virus 1, read-out: Mean EC50 ± SD, Lamivudine-resistant, RT M184V)?
A: 3.5 ± 1.1 µM

Q: What about the EC50 ([1]; Human immunodeficiency virus 1, read-out: Mean EC50 ± SD, NNRTI-resistant, RT K103N/Y181C) of the same compound?
A: 5.19 ± 0.06 µM

Q: What about the EC50 ([1]; Human immunodeficiency virus 1, read-out: Mean EC50 ± SD, NNRTI-resistant, RT K103N) of the same compound?
A: 5.02 ± 0.14 µM

Q: And the EC50 ([1]; Human immunodeficiency virus 1, read-out: Mean EC50 ± SD, NNRTI-resistant, RT L100I)?
A: 1.61 ± 0.41 µM

Q: And the EC50 ([1]; Human immunodeficiency virus 1, read-out: Mean EC50 ± SD, NNRTI-resistant, RT V106A)?
A: 4.07 ± 0.78 µM

Q: What about the EC50 ([1]; Human immunodeficiency virus 1, read-out: Mean EC50 ± SD, NNRTI-resistant, RT V108I) of the same compound?
A: 4.7 ± 0.17 µM

Q: And the EC50 ([1]; Human immunodeficiency virus 1, read-out: Mean EC50 ± SD, NNRTI-resistant, RT V179D)?
A: 5.01 ± 0.31 µM

Q: What about the EC50 ([1]; Human immunodeficiency virus 1, read-out: Mean EC50 ± SD, NNRTI-resistant, RT Y181C) of the same compound?
A: 4.52 ± 1.07 µM

Q: What about the EC50 ([1]; Human immunodeficiency virus 1, read-out: Mean EC50 ± SD, NNRTI-resistant, RT Y188C) of the same compound?
A: 4.72 ± 0.55 µM

Q: And the EC50 ([1]; Human immunodeficiency virus 1, read-out: Mean EC50 ± SD, Raltegravir-resistant, IN Q148H/G140S)?
A: 4.16 ± 0.26 µM

Q: What about the EC50 ([1]; Human immunodeficiency virus 1, read-out: Mean EC50 ± SD, Saquinavir-resistant, PR G48V/L90M) of the same compound?
A: 1.1 ± 0.32 µM

Q: And the EC50 ([1]; Human immunodeficiency virus 1, read-out: Mean EC50 ± SD, Tenofovir-resistant, RT K65R)?
A: 5.21 ± 0.08 µM

Q: What about the “hERG test for cardiotoxicity” value [2] of the same compound?
A: negative

Q: What about the EC50 [3] of the same compound?
A: > 100 µM

Q: And the EC50 ([4]; read-out: PBMC/HIV-1 EC50 ± SD, Multi-drug resistant AD. MDR)?
A: 7.21 ± 4.38 µM

Q: And the EC50 ([4]; read-out: PBMC/HIV-1 EC50 ± SD, Multi-drug resistant MDR769)?
A: 4.77 ± 0.95 µM

Q: And the EC50 ([4]; read-out: PBMC/HIV-1 EC50 ± SD, NNRTI-resistant A17R)?
A: 10 ± 4.78 µM

Q: And the EC50 ([4]; read-out: PBMC/HIV-1 EC50 ± SD, NNRTI-resistant N119)?
A: 5.9 ± 1.31 µM

Q: And the EC50 ([4]; read-out: PBMC/HIV-1 EC50 ± SD, PI-resistant 144-44)?
A: 8.38 ± 5.4 µM

Q: What about the EC50 ([4]; read-out: PBMC/HIV-1 EC50 ± SD, PI-resistant 1002-60) of the same compound?
A: 3.66 ± 0.28 µM

Q: And the EC50 ([4]; read-out: PBMC/HIV-1 EC50 ± SD, PI-resistant 1022-48)?
A: 3.45 ± 2.26 µM

Q: And the EC50 ([4]; read-out: PBMC/HIV-1 EC50 ± SD, PI-resistant 1026-60)?
A: 3.29 ± 0.57 µM

Q: And the EC50 ([4]; read-out: PBMC/HIV-1 EC50 ± SD, PI-resistant 1064-52)?
A: 2.62 ± 1.87 µM

Q: What about the EC50 ([4]; read-out: PBMC/HIV-1 EC50 ± SD, Wild Type 92US727) of the same compound?
A: 5.58 ± 0.12 µM

Q: And the EC50 [5]?
A: > 100 µM

Q: And the “fold decrease in potency” value ([6]; in the presence of 50% human AB serum)?
A: ~4.5 fold

Q: What about the “fold decrease in potency” value ([6]; in the presence of HSA (10 mg/mL)) of the same compound?
A: did not exhibit a significant decrease in potency

Q: What about the mean synergy volume ([7]; in combination with amprenavir) of the same compound?
A: 111 ± 27.8 μM^2%

Q: And the mean synergy volume ([7]; in combination with enfuviritide)?
A: 115 ± 39.5 μM^2%

Q: What about the mean synergy volume ([7]; in combination with lamivudine) of the same compound?
A: 180 ± 128 μM^2%

Q: What about the mean synergy volume ([7]; in combination with lopinavir) of the same compound?
A: 212 ± 62.2 μM^2%

Q: And the mean synergy volume ([7]; in combination with nelfinavir)?
A: 282 ± 61.5 μM^2%

Q: What about the mean synergy volume ([7]; in combination with ritonavir) of the same compound?
A: 143 ± 33.5 μM^2%

Q: What about the mean synergy volume ([7]; in combination with stavudine) of the same compound?
A: 110 ± 68 μM^2%

Q: And the “inhibition of cytochrome P450 enzymes” value [8]?
A: neither NS1040 nor MDH-1-38 had significant inhibitory activity

Q: What about the “non-toxic up to high test concentration” value [9] of the same compound?
A: > 100 µM

Q: And the “fold less effective than MDH-1-38 at reducing cell to cell HIV transmission” value [10]?
A: approximately 3 fold

Q: What about the RT ([10]; Passage 1, 2 μM) of the same compound?
A: 27 cpm

Q: What about the TCID50/mL ([10]; Passage 1, 2 μM) of the same compound?
A: 0 TCID50/mL

Q: And the p24 ([10]; Passage 1, 2 μM)?
A: 725 pg/mL

Q: And the RT ([10]; Passage 2, 2 μM)?
A: 1063 cpm

Q: What about the p24 ([10]; Passage 2, 2 μM) of the same compound?
A: 85,803 pg/mL

Q: And the RT ([10]; Passage 3, 2 μM)?
A: 7036 cpm

Q: What about the TCID50/mL ([10]; Passage 3, 2 μM) of the same compound?
A: 1.31 × 10^4 TCID50/mL

Q: And the p24 ([10]; Passage 3, 2 μM)?
A: 1,570,937 pg/mL

Q: And the EC50 [11]?
A: > 100 µM

Q: And the EC50 [12]?
A: > 100 µM

Q: And the CC50 [13]?
A: > 216 µM

Q: What about the “selection of resistant virus” value [14] of the same compound?
A: did not result in resistance

Q: What about the EC50 [15] of the same compound?
A: > 100 µM

Q: What about the “change in antiviral activity with serum protein additives” value [16] of the same compound?
A: no significant change in antiviral activity

Q: And the concentration at 1 h ([17]; iv, 50 mg/kg)?
A: < 0.1 ng/mL

Q: And the concentration at 0.75 h ([17]; po, 1000 mg/kg)?
A: < 0.1 ng/mL

Q: And the RT ([18]; Passage 1, 5 μM)?
A: 222 cpm

Q: And the TCID50/mL ([18]; Passage 1, 5 μM)?
A: 4.18 × 10^2 TCID50/mL

Q: And the p24 ([18]; Passage 1, 5 μM)?
A: 766 pg/mL

Q: And the RT ([18]; Passage 2, 5 μM)?
A: 595 cpm

Q: What about the TCID50/mL ([18]; Passage 2, 5 μM) of the same compound?
A: 6.86 × 10^3 TCID50/mL

Q: What about the p24 ([18]; Passage 2, 5 μM) of the same compound?
A: 1731 pg/mL

Q: What about the RT ([18]; Passage 3, 5 μM) of the same compound?
A: 9728 cpm

Q: What about the TCID50/mL ([18]; Passage 3, 5 μM) of the same compound?
A: 6.52 × 10^4 TCID50/mL

Q: What about the p24 ([18]; Passage 3, 5 μM) of the same compound?
A: 61,967 pg/mL

From PMC7113734 (Antiviral Research, 2016)
